Laboratory results taken from ChEMBL document CHEMBL1156833, “The discovery of MK-0674, an orally bioavailable cathepsin K inhibitor” (Bioorg Med Chem Lett, 2010).

Tested on: Rattus norvegicus
Experiment: Metabolic stability in rat at 25 mg/kg, po after up to 24 hrs
Assay type: ADME, organism-based
Design: dose 25 mg/kg, route oral
Conditions: in vivo

| Stability | Compound |
| --- | --- |
| Stable | CC(C)(F)C[C@H](N[C@@H](c1ccc(-c2ccc(C(=O)C(F)F)cc2)cc1)C(F)(F)F)C(=O)NC1(C#N)CC1 |
| Stable | [2H][C@](O)(c1ccc(-c2ccc([C@H](N[C@@H](CC(C)(C)F)C(=O)NC3(C#N)CC3)C(F)(F)F)cc2)cc1)C(F)F |

Tested on: not listed separately
Experiment: (§1) Metabolic stability in dog hepatocytes assessed as formation ratio of (S)-N-(1-cyanocyclopropyl)-2-((S)-1-(4'-((R)-2,2-difluoro-1-hydroxyethyl)biphenyl-4-yl)-2,2,2-trifluoroethylamino)-4-fluoro-4-methylpentanamide to (S)-N-(1-cyanocyclopropyl)-2-((S)-1-(4'-((S)-2,2-difluoro-1-hydroxyethyl)biphenyl-4-yl)-2,2,2-trifluoroethylamino)-4-fluoro-4-methylpentanamide
Assay type: ADME, cell-based, Canis lupus familiaris, Hepatocyte
Conditions: not given

| Ratio | Compound |
| --- | --- |
| 5 | CC(C)(F)C[C@H](N[C@@H](c1ccc(-c2ccc(C(=O)C(F)F)cc2)cc1)C(F)(F)F)C(=O)NC1(C#N)CC1 |

Tested on: Rattus norvegicus
Experiment: (§2) Metabolic stability in rat assessed as formation ratio of (S)-N-(1-cyanocyclopropyl)-2-((S)-1-(4'-((R)-2,2-difluoro-1-hydroxyethyl)biphenyl-4-yl)-2,2,2-trifluoroethylamino)-4-fluoro-4-methylpentanamide to (S)-N-(1-cyanocyclopropyl)-2-((S)-1-(4'-((S)-2,2-difluoro-1-hydroxyethyl)biphenyl-4-yl)-2,2,2-trifluoroethylamino)-4-fluoro-4-methylpentanamide at 25 mg/kg, po and 5 mg/kg, iv
Assay type: ADME, organism-based
Conditions: in vivo

| Ratio | Compound |
| --- | --- |
| > 10 | CC(C)(F)C[C@H](N[C@@H](c1ccc(-c2ccc(C(=O)C(F)F)cc2)cc1)C(F)(F)F)C(=O)NC1(C#N)CC1 |

Molecular target: Cathepsin K (Homo sapiens, UniProt P43235)
Experiment: Inhibition of humanized rabbit cathepsin K
Conditions: not given

| IC50 [nM] | Compound |
| --- | --- |
| 0.3 | Cc1csc(-c2ccc([C@H](N[C@@H](CC(C)(C)F)C(=O)NC3(C#N)CC3)C(F)(F)F)cc2)n1 |
| 0.2 | CC(C)(F)C[C@H](N[C@@H](c1ccc(-c2ccc(C3(O)CC3)cc2)cc1)C(F)(F)F)C(=O)NC1(C#N)CC1 |

Organism: Homo sapiens
Experiment: Selectivity ratio of IC50 for human cathepsin S to IC50 for humanized rabbit cathepsin K
Conditions: not given

| Ratio IC50 | Compound |
| --- | --- |
| 777 | Cc1csc(-c2ccc([C@H](N[C@@H](CC(C)(C)F)C(=O)NC3(C#N)CC3)C(F)(F)F)cc2)n1 |
| 106 | CC(C)(F)C[C@H](N[C@@H](c1ccc(-c2ccc(C3(O)CC3)cc2)cc1)C(F)(F)F)C(=O)NC1(C#N)CC1 |

Tested on: Rattus norvegicus
Experiment: Metabolic stability in rat assessed as conversion to (S)-N-(1-cyanocyclopropyl)-2-((S)-1-(4'-((R)-2,2-difluoro-1-hydroxyethyl)biphenyl-4-yl)-2,2,2-trifluoroethylamino)-4-fluoro-4-methylpentanamide at 25 mg/kg, po
Assay type: ADME, organism-based
Design: dose 25 mg/kg, route oral
Conditions: in vivo

| Stability | Compound |
| --- | --- |
| Unstable | [2H][C@](O)(c1ccc(-c2ccc([C@H](N[C@@H](CC(C)(C)F)C(=O)NC3(C#N)CC3)C(F)(F)F)cc2)cc1)C(F)F |

Organism: Homo sapiens
Experiment: Selectivity ratio of IC50 for human cathepsin L to IC50 for humanized rabbit cathepsin K
Conditions: not given

| Ratio IC50 | Compound |
| --- | --- |
| 18800 | Cc1csc(-c2ccc([C@H](N[C@@H](CC(C)(C)F)C(=O)NC3(C#N)CC3)C(F)(F)F)cc2)n1 |
| 11000 | CC(C)(F)C[C@H](N[C@@H](c1ccc(-c2ccc(C3(O)CC3)cc2)cc1)C(F)(F)F)C(=O)NC1(C#N)CC1 |

Tested on: Hepatocyte
Experiment: as §1, with “human” for “dog”
Assay type: ADME, cell-based
Conditions: not given

| Ratio | Compound |
| --- | --- |
| > 200 | CC(C)(F)C[C@H](N[C@@H](c1ccc(-c2ccc(C(=O)C(F)F)cc2)cc1)C(F)(F)F)C(=O)NC1(C#N)CC1 |

Tested on: Rattus norvegicus
Experiment: Metabolic stability in rat at 25 mg/kg, po and 5 mg/kg, iv up to 24 hrs
Assay type: ADME, organism-based
Conditions: in vivo

| Stability | Compound |
| --- | --- |
| Stable | CC(C)(F)C[C@H](N[C@@H](c1ccc(-c2ccc(C(=O)C(F)F)cc2)cc1)C(F)(F)F)C(=O)NC1(C#N)CC1 |
| Stable | [2H][C@](O)(c1ccc(-c2ccc([C@H](N[C@@H](CC(C)(C)F)C(=O)NC3(C#N)CC3)C(F)(F)F)cc2)cc1)C(F)F |

Tested on: not listed separately
Experiment: Decrease in bone resorption assessed as corrected bone resorption measured as ratio of bone resorption IC50 x humanized rabbit cathepsin K IC50 to rabbit cathepsin K IC50 equation
Assay type: functional, tissue-based, Bone element
Conditions: not given

| IC50 [nM] | Compound |
| --- | --- |
| 14 | Cc1csc(-c2ccc([C@H](N[C@@H](CC(C)(C)F)C(=O)NC3(C#N)CC3)C(F)(F)F)cc2)n1 |
| 13 | CC(C)(F)C[C@H](N[C@@H](c1ccc(-c2ccc(C3(O)CC3)cc2)cc1)C(F)(F)F)C(=O)NC1(C#N)CC1 |

Tested on: Canis familiaris
Experiment: Metabolic stability in dog at 25 mg/kg, po and 5 mg/kg, iv up to 24 hrs
Assay type: ADME, organism-based, Canis lupus familiaris
Conditions: in vivo

| Stability | Compound |
| --- | --- |
| Stable | CC(C)(F)C[C@H](N[C@@H](c1ccc(-c2ccc(C(=O)C(F)F)cc2)cc1)C(F)(F)F)C(=O)NC1(C#N)CC1 |
| Stable | [2H][C@](O)(c1ccc(-c2ccc([C@H](N[C@@H](CC(C)(C)F)C(=O)NC3(C#N)CC3)C(F)(F)F)cc2)cc1)C(F)F |

Tested on: not listed separately
Experiment: Oral bioavailability in rat
Assay type: ADME, organism-based
Conditions: in vivo
In short: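 Pharmacokinetics in rats, rabbits and rhesus monkeys after oral dosing in 1% methocel vehicle. Half-life and oral bioavailability were derived from the plasma profiles.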

| bioavailability [%] | Compound |
| --- | --- |
| 10 | Cc1csc(-c2ccc([C@H](N[C@@H](CC(C)(C)F)C(=O)NC3(C#N)CC3)C(F)(F)F)cc2)n1 |

Organism: Homo sapiens
Experiment: Selectivity ratio of IC50 for human cathepsin B to IC50 for humanized rabbit cathepsin K
Conditions: not given

| Ratio IC50 | Compound |
| --- | --- |
| 4040 | Cc1csc(-c2ccc([C@H](N[C@@H](CC(C)(C)F)C(=O)NC3(C#N)CC3)C(F)(F)F)cc2)n1 |
| 1420 | CC(C)(F)C[C@H](N[C@@H](c1ccc(-c2ccc(C3(O)CC3)cc2)cc1)C(F)(F)F)C(=O)NC1(C#N)CC1 |

Tested on: not listed separately
Experiment: Oral bioavailability in squirrel monkey
Assay type: ADME, organism-based
Conditions: saimiri, in vivo

| bioavailability [%] | Compound |
| --- | --- |
| 5 | Cc1csc(-c2ccc([C@H](N[C@@H](CC(C)(C)F)C(=O)NC3(C#N)CC3)C(F)(F)F)cc2)n1 |

Tested on: Canis familiaris
Experiment: as §2, with “in dog” for “in rat”
Assay type: ADME, organism-based, Canis lupus familiaris
Conditions: in vivo

| Ratio | Compound |
| --- | --- |
| 5 | CC(C)(F)C[C@H](N[C@@H](c1ccc(-c2ccc(C(=O)C(F)F)cc2)cc1)C(F)(F)F)C(=O)NC1(C#N)CC1 |

Organism: Homo sapiens
Experiment: Selectivity ratio of IC50 for human cathepsin F to IC50 for humanized rabbit cathepsin K
Conditions: not given

| Ratio IC50 | Compound |
| --- | --- |
| 1980 | Cc1csc(-c2ccc([C@H](N[C@@H](CC(C)(C)F)C(=O)NC3(C#N)CC3)C(F)(F)F)cc2)n1 |
| 1150 | CC(C)(F)C[C@H](N[C@@H](c1ccc(-c2ccc(C3(O)CC3)cc2)cc1)C(F)(F)F)C(=O)NC1(C#N)CC1 |

Tested on: not listed separately
Experiment: as §1, with “rabbit” for “dog”
Assay type: ADME, cell-based, Oryctolagus cuniculus, Hepatocyte
Conditions: not given

| Ratio | Compound |
| --- | --- |
| 48 | CC(C)(F)C[C@H](N[C@@H](c1ccc(-c2ccc(C(=O)C(F)F)cc2)cc1)C(F)(F)F)C(=O)NC1(C#N)CC1 |

Tested on: Hepatocyte
Experiment: as §1, with “rat” for “dog”
Assay type: ADME, cell-based
Conditions: not given

| Ratio | Compound |
| --- | --- |
| 24 | CC(C)(F)C[C@H](N[C@@H](c1ccc(-c2ccc(C(=O)C(F)F)cc2)cc1)C(F)(F)F)C(=O)NC1(C#N)CC1 |
